The results in this text go back to ChEMBL document CHEMBL1133696, “Development of a lead inhibitor for the A16V+S108T mutant of dihydrofolate reductase from the cycloguanil-resistant strain (T9/94) of Plasmodium falciparum” (J Med Chem, 2000).

In experiment [1] the target is Bifunctional dihydrofolate reductase-thymidylate synthase (Plasmodium falciparum K1) (UniProt P13922). As to the kind of experiment: Ratio of inhibitory constant of mutant by wild-type DHFRs of Plasmodium falciparum.
The subject of experiment [2] is Plasmodium falciparum. Kind of experiment: Growth inhibition (IC50) against Plasmodium falciparum wild-type TM4/8.2. Type of experiment: functional, organism-based. In a few lines:
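TM4/8.2 clone (wild-type DHFR) grown in human erythrocytes, RPMI 1640 with 25 mM HEPES pH 7.4, 0.2% NaHCO3, gentamicin, 10% human serum, 37 °C, 3% CO2. Drug from DMSO (final 0.1%), 1.5% cell suspension at 1-2% parasitemia; [3H]-hypoxanthine added after 24 h, a further 18-24 h incubation. IC50 from sigmoidal incorporation-versus-concentration curve.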

Experiment [3] addresses Bifunctional dihydrofolate reductase-thymidylate synthase (Plasmodium falciparum K1) (UniProt P13922). As to the kind of experiment: Evaluated for activity of compound relative to Cycloguanil.
In experiment [4] the test system is Plasmodium falciparum. As to the kind of experiment: Growth inhibition IC50 against Plasmodium falciparum mutant T9/94. It is filed as functional, organism-based. In a few lines: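 Parasites kept in human erythrocytes in RPMI 1640 with 25 mM HEPES pH 7.4, 0.2% NaHCO3, gentamicin and 10% human serum, at 37 °C under 3% CO2. Clones used were TM4/8.2 (wild-type DHFR) and T9/94 RC17 (A16V+S108T). Drug dilutions were made from DMSO stocks, final DMSO 0.1%, and added to a 1.5% cell suspension at 1-2% parasitemia. After 24 h, 0.25 µCi [3H]-hypoxanthine was added for a further 18-24 h, then scintillation counting. IC50 taken from a sigmoidal curve.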

The target of experiment [5] is Bifunctional dihydrofolate reductase-thymidylate synthase (Plasmodium falciparum K1, UniProt P13922, A16V/S108T). Kind of experiment: Inhibition constant (Ki mut) against A16V+S108T Mutant DHFRs of Plasmodium falciparum.
For experiment [6], the target named is Bifunctional dihydrofolate reductase-thymidylate synthase (Plasmodium falciparum K1) (UniProt P13922). Kind of experiment: Selectivity ratio of growth inhibition against Plasmodium falciparum TM4/8.2(wild-type) and T9/94(mutant). Type of experiment: functional.
For experiment [7] the target is unchanged. As to the kind of experiment: Evaluated for activity of relative to Cycloguanil.

Molecules are shown by their SMILES.

Chain of Bifunctional dihydrofolate reductase-thymidylate synthase (Plasmodium falciparum K1) (P13922 whole entry, looked up): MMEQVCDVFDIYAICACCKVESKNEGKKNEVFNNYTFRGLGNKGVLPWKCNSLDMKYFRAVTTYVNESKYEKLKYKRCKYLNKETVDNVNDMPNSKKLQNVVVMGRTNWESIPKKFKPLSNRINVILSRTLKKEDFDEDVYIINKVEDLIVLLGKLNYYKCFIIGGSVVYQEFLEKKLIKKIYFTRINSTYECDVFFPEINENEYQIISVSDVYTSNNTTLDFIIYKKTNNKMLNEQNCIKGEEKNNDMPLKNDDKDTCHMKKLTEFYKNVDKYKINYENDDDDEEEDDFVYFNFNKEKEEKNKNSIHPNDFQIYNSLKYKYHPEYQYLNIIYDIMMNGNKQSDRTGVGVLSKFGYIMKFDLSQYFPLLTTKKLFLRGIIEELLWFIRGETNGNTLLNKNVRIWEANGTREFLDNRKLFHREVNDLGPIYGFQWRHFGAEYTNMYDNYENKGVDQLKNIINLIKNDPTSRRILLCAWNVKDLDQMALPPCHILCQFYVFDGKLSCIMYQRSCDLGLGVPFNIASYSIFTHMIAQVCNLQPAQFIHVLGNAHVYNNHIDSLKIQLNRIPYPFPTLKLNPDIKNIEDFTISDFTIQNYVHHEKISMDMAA
Chain of Bifunctional dihydrofolate reductase-thymidylate synthase (P13922 whole entry, looked up, stated change not applied): as the sequence (P13922 whole entry, looked up) above

Usually IC50 stands for the midpoint of a concentration-inhibition curve. Read a high IC50 as weaker potency in that assay. As usually defined, the Ki is a dissociation constant, usually derived from enzyme kinetics or from competition with a known ligand. Take `CC1(C)N=C(N)N=C(N)N1c1ccc(Cl)c(Cl)c1` [CHLORCYCLOGUANIL]: in experiment [1], the Ratio was found to be 119. The IC50 in the experiment on Plasmodium falciparum [2] was 4 nM; with Plasmodium falciparum [4], 307 nM. The Relative activity in experiment [3] amounted to 0.1; in experiment [7], 0.73. Moreover, the Ki in experiment [5] was 131 nM. The IC50 ratio in experiment [6] came to 76.8.
